TbMetRS inhib: blocks T. brucei methionyl-tRNA synthetase activity. purified T. brucei MetRS, ATP depletion, Kinase-Glo luminescence. inhibition, % at 11.9 µM. 360,000 compounds, 0.4% hits. AID 624268;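 active = inhibition above a per-plate cutoff of the control wells' mean inhibition plus 3 SD, cut at about 5.5% in these data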;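 note: 0% = DMSO wells median and 100% = median of wells with control inhibitor compound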
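Material – parasite MetRS enzyme · Medium – HEPES-MgCl2-KCl buffer plus DTT, spermine, BSA, pyrophosphatase · Reagent – ATP, methionine and E. coli bulk tRNA substrates · Times – 15 min enzyme-compound preincubation, 2 h reaction, 10 min detection, 25 °C · Measured by – luminescence of leftover ATP · Evaluation – percent inhibition relative to median high and low control wells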
proCasp3 act: procaspase-3 (human) activation. P42574. recombinant procaspase-3 D3A, Ac-DEVD-pNA absorbance 405 nm. activation, % at 8.5 µM. 330,000 compounds, 0.11% hits;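 active = activation above the mean of all tested compounds plus 3 SD, cut at about 21% in these data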;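 note: 0% = DMSO alone and 100% = DMSO wells spiked with extra 5 µM PC-3 D3A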
Target sequence (P42574 whole entry D9A/D28A/D175A): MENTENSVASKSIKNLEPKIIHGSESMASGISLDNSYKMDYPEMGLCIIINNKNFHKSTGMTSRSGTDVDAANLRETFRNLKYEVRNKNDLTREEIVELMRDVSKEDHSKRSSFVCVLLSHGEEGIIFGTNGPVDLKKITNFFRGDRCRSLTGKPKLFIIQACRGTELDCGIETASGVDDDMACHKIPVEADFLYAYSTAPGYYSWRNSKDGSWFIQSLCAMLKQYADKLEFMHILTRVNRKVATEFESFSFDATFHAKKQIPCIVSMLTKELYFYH
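Compound: 8.5 µM single point, 0.8% DMSO / Material: Autoprocessing-dead procaspase-3 D3A mutant enzyme / Timing: 1 h preincubation plus 2 h reaction at 25 °C / Medium: Zinc-free HEPES/NaCl buffer with 0.01% Triton X-100 at pH 7.4 / Technique: 405 nm absorbance of p-nitroaniline, reads at 0 and 120 min / Repeats: one well per compound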
MsrA inhibitor: inhibitors of bovine MsrA | inhibition, % at 15.5 µM | AID 651718 | purified bovine MsrA, absorbance read-out | 360,000 compounds, 0.75% hits;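 note: 0% = vehicle wells with enzyme and 100% = reference inhibitor wells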
procasp7 counter: activates human procaspase-7, counter-screen for procaspase-3 activators. P55210. recombinant procaspase-7, Ac-DEVD-pNA absorbance 405 nm; D23A/D198A/D206A triple mutant, cannot self-cleave; scale: DMSO 0, 5 µM enzyme 100. activation, % at 8.5 µM. 330,000 compounds, 0.093% hits. AID 463210;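 active = percent activation above the screen-wide mean plus 3 SD, cut at about 25% in these data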
Target sequence (P55210 whole entry D23A/D198A/D206A): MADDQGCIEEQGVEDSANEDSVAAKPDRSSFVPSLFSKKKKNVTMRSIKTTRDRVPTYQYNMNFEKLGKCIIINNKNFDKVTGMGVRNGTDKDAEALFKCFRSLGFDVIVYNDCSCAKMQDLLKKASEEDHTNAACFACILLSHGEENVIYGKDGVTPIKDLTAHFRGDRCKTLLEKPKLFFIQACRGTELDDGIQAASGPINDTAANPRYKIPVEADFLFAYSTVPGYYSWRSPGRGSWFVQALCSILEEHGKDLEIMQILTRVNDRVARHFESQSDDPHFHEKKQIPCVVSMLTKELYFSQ
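signal = Epi-absorbance of released pNA at 405 nm, two timepoints | assay system = Uncleavable procaspase-7 mutant enzyme | reagent = Ac-DEVD-pNA substrate, 400 µM as added | times = 1 h enzyme–compound preincubation and 2 h substrate reaction, both 25 °C | benchmarks = low DMSO alone, high DMSO plus 5 µM PC-7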
bovine MsrA act: bovine methionine sulfoxide reductase A activation | activation, % at 10.6 µM | 360,000 compounds, 0.3% hits | purified bovine MsrA, absorbance read-out; in the data active = activation above about 7.5%;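 note: 0% = vehicle and 100% = reference activator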
MsrA conf: confirmation of bovine MsrA inhibitors. shares compounds with MsrA inhibitor. purified bovine MsrA, absorbance read-out. inhibition, % at 15.5 µM. 2,300 compounds, 41% hits;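 note: coupled to thioredoxin reductase with NADPH and selenocystamine and DMSO as substrate; 0% = vehicle only and 100% = full effect of reference inhibitor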
The depositor's hits bear a star; · = no result given. In the library only some 1.5% were active in any assay of this set; here they are far more common. Cut-off read from the data, not from the text of the source, unless noted: active = inhibition above about 4.5%; inactive = the rest.

SMILES	TbMetRS inhib	proCasp3 act	MsrA inhibitor	procasp7 counter	bovine MsrA act	MsrA conf
COc1ccc(/C=C/C(=O)NC(=S)NNC(=O)c2cccnc2)cc1	0	-6	6.0*	-18	-2	5.2*
COc1ccc(C2=NS(=O)(=O)N(C)C(C(=O)NCc3ccccn3)=C2)cc1	0	1	4.7*	-1	-1	3
COc1cccc(/C=C2/SC(=O)N(CC(=O)N3CCc4ccccc4C3)C2=O)c1OCC(=O)O	0	0	4.8*	-4	-6	4
CN(C)/C=C1\N=C(c2cccs2)OC1=O	-1	1	7.7*	8	-8	5.5*
O=C(N=Nc1c(O)[nH]c2ccccc12)c1ccc(CN2CCOCC2)cc1	0	-2	6.1*	7	2	3
COc1ccc2cc(C(=O)CS(=O)(=O)c3ccc(Cl)cc3)c(=O)oc2c1	·	·	0	·	·	·
CCOC(=O)/C(C#N)=C1/C=CN(C)C=N1	0	1	7.4*	13	-7	5.7*
COc1ccc(-c2cc(C)no2)cc1S(=O)(=O)N(C)c1ccc(C)cc1	0	-6	1	11	0	·
CC(=O)N(C(C)=O)S(=O)(=O)c1ccc(N=NN2CCCCC2)cc1	0	3	5.0*	-4	-2	4
C[C@H](O)[C@@H]1C(=O)N2CCc3c([nH]c4ccccc34)[C@@H]2C[C@@H]1N(C)C(=O)OCc1ccccc1	·	·	1	·	·	·
O=C(/C=C/c1cccc(F)c1)c1ccc(N2CCOCC2)cc1	-1	-11	1	-8	-4	·
CCOc1cc(/C=N/NC(=O)c2ccc3c(c2)OCCO3)cc(Br)c1O	0	-3	6.0*	10	-4	6.9*
CC(C)C[C@H]1COc2cc(Br)ccc2S(=O)(=O)N1Cc1ccc(Cl)cc1	·	·	-1	·	·	·
Clc1ccccc1-c1ccc(/C=N/n2cnnc2)o1	-1	4	5.7*	0	-9	5.5*
Cc1ccccc1S(=O)(=O)N1CCCc2nc(-c3ccc(Br)cc3)ccc21	·	·	0	·	·	·
Cc1cccc(Nc2c([N+](=O)[O-])cc(C(=O)N3CC(=O)Nc4ccccc43)cc2[N+](=O)[O-])c1	-1	3	4.7*	1	-7	4
CC(/C=N/NC(=O)c1sc(N)nc1C)=C\c1ccccc1	0	1	6.7*	-1	-4	4
CCOc1ccccc1NC(=O)CN1CCN(Cc2ccccc2)CC1	-1	13	-1	12	2	·
COC(=O)CCN1CCSCCS1(=O)=O	·	·	0	·	·	·
CCCCN(CC)CCCNC(=O)c1cn(-c2ccc(OC)cc2)c(=O)c2ccccc12	-1	-7	0	0	-1	·
C=CCn1c(SCC(=O)Nc2cc(OC)c(NC(=O)c3ccco3)cc2OC)nnc1-c1ccncc1	0	-5	4.7*	-4	-5	2
COC(=O)c1c(-c2ccc(OC)cc2)c2c(c3c4cc(OC)ccc4n(C(=O)c4ccccc4)c13)C(=O)N(C)C2	·	·	0	·	·	·
NS(=O)(=O)c1ccc(Nc2ccccc2)c([N+](=O)[O-])c1	-2	0	4.9*	6	-11	3
C[C@@H]1C=C(C(=O)NCc2ccccc2)O[C@H](OCc2ccc(CO)cc2)C1	0	4	1	1	-1	·
COC(=O)c1cc2c(c3c4cc(OC)ccc4n(S(=O)(=O)c4ccc(OC)cc4)c13)C(=O)N(Cc1ccccc1)C2	·	·	1	·	·	·
SMILES	TbMetRS inhib	proCasp3 act	MsrA inhibitor	procasp7 counter	bovine MsrA act	MsrA conf
N#Cc1c(SCc2ccccc2)nc(N2CCOCC2)c2c1CCCC2	0	-3	14*	6	-3	10*
CC(C)C[C@H](NC(=O)c1ccccc1)C(=O)N1CCC[C@H]1C(=O)NCc1ccccc1	·	·	1	·	·	·
Oc1ccc(/C=N\Nc2cc(N3CCOCC3)nc(N3CCOCC3)n2)c(O)c1	0	4	5.3*	-11	-6	4
CCN(CC)S(=O)(=O)c1cccc(NC(=O)CSc2nc3ccccc3[nH]2)c1	2	5	2	11	0	·
Cc1cc(/C=C(\C#N)C(=O)NCc2ccco2)c(C)n1-c1ccc(C(=O)O)cc1	0	3	6.8*	-8	-3	3
O=S1(=O)N[C@H](Cc2ccccc2)COc2cccc(NCCO)c21	·	·	0	·	·	·
COCc1cc(N2CCN(C(=O)OC(C)(C)C)C[C@H]2C)ccc1N1CCS(=O)(=O)CC1	·	·	0	·	·	·
CC(=O)Nc1ccc(NC(=O)C(C)NC(C)c2cccc3ccccc23)cc1 (centres undefined)	-1	-4	0	-7	-10	·
C=CCNC(=S)N/N=C/c1ccc(C)c([N+](=O)[O-])c1	-1	3	2	7	-9	·
Cc1ccc[n+](-c2[nH]c(=O)sc2/C=N/NC(=O)c2ccccc2[O-])c1	0	-7	4.9*	2	-4	1
Fc1cccc(/C=N/Nc2nc3ccccc3[nH]2)c1	·	-6	4.7*	8	·	4
NS(=O)(=O)c1ccc(N=NN2CCCCC2)cc1	0	3	5.3*	4	-5	2
CC(C)(C)c1cc(-c2ccco2)c(C#N)c(SCC#N)n1	-1	-7	9.2*	-4	0	5.2*
CCN1C(=O)N(C(C)=O)[C@@H]2C[C@H](C(=O)N3CCCC3)[C@H](C)[C@H](c3ccccc3)C[C@@H]21	·	·	0	·	·	·
CCN(CC)S(=O)(=O)c1ccc(N/N=C/c2cccnc2)nc1	1	-4	5.8*	7	-5	4.7*
CCc1cc(C(=O)Cc2nc3ccccc3[nH]2)c(O)cc1O	-1	2	5.0*	-4	-2	4
CC1(C)C2CCC(CN=C(N)CSS(=O)(=O)O)C1C2 (centres undefined)	0	·	21*	·	-9	8.8*
NC(=N\N=Cc1ccccc1)/C(N)=N/N=Cc1ccccc1	0	·	2	·	-2	·
CC(C)[C@H](NS(=O)(=O)c1ccc(F)cc1F)C(=O)N1CCC[C@H]1C(=O)NCc1ccccc1	·	·	0	·	·	·
O=C(N/N=C/c1ccco1)c1cc2ccccc2o1	0	1	6.0*	5	-6	7.6*
Cc1ccc(S(=O)(=O)c2ccc([N+](=O)[O-])o2)cc1	0	·	1	·	4	·
Cn1cnc([N+](=O)[O-])c1Sc1nnc(-c2ccccc2)c(-c2ccccc2)n1	·	·	1	·	·	·
C/C(=N\Nc1ccc(Cl)c(C(=O)O)c1)c1cc2ccccc2o1	0	1	5.4*	1	-5	5.8*
Cc1cc(=O)[nH]c(N/N=C/c2ccc(N(C)C)cc2)n1	-1	-5	7.6*	-9	-5	6.2*
CCOC(=O)/C(=C\Nc1cccc(OCc2ccccc2)c1)NC(=O)c1ccccc1	·	·	0	·	·	·
Cc1cc(Cl)ccc1OCC(=O)OCC(=O)N(CC(C)C)c1c(N)n(Cc2ccccc2)c(=O)[nH]c1=O	0	14	1	9	-5	·

Source: PubChem BioAssay (The Scripps Research Institute Molecular Screening Center)
